≈ marks a conversion by molar mass, not a printed value. Calls of active or inactive are those of the source. The rule behind the calls is not given here.
Columns and labels:
[1] = Selectivity index, ratio of cytotoxicity against pig LLC-PK1 cells to IC50 for Staphylococcus aureus ATCC 29213; type: toxicity, cell-based; conditions: read-out: Selectivity Index
In short: (§1)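 Selectivity index is the ratio CTX/IC50. For CTX, cells were seeded at 25 000 per well and grown 24 h, then exposed to peptide up to 10 μg/mL for 48 h, with viability by neutral red uptake. […] The inoculum was 5 × 10^5 CFU/mL, with OD530 read before and after incubation.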

[2] = tested on: Cryptococcus neoformans; experiment: Induction of nuclear fragmentation in Cryptococcus neoformans ATCC 350 at 0.39 ug/ml after 1 hr by DAPI staining based confocal microscopic analysis; type: functional
[3] = tested on: Cryptococcus neoformans; experiment: Synergistic antifungal activity against Cryptococcus neoformans ATCC 350 assessed as fold reduction in fluconazole MIC by checkerboard method relative to fluconazole alone; type: functional
[4] = tested on: Escherichia coli; experiment: Antibacterial activity against Escherichia coli ATCC 35218 after 16 to 20 hrs by alamar blue dye based CLSI method; type: functional
[5] = Selectivity index, ratio of cytotoxicity against human SK-MEL cells to IC50 for Staphylococcus aureus ATCC 29213; type: toxicity, cell-based; conditions: read-out: Selectivity Index; in short: as §1
[6] = Selectivity index, ratio of cytotoxicity against African green monkey VERO cells to IC50 for methicillin-resistant Staphylococcus aureus ATCC 33591; type: toxicity, cell-based; conditions: read-out: Selectivity Index
In short: (§2)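 Selectivity index is the ratio CTX/IC50. For CTX, cells were seeded at 25 000 per well and grown 24 h, then given peptide up to 10 μg/mL for 48 h, with neutral red uptake read-out. […] OD530 was read before and after 16−20 h at 35 °C.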

[7] = tested on: Staphylococcus aureus; experiment: Antibacterial activity against methicillin-resistant Staphylococcus aureus ATCC 33591 after 16 to 20 hrs by alamar blue dye based CLSI method; type: functional
[8] = tested on: Cryptococcus neoformans; experiment: Synergistic antifungal activity against Cryptococcus neoformans ATCC 350 in presence of fluconazole by checkerboard method; type: functional
[9] = tested on: Cryptococcus neoformans; experiment: Antifungal activity against Cryptococcus neoformans ATCC 350 after 70 to 74 hrs by alamar blue dye based CLSI method; type: functional
[10] = tested on: Cryptococcus neoformans; experiment: Disruption of plasma membrane in Cryptococcus neoformans ATCC 350 at 0.39 ug/ml after 1 hr by uranyl acetate/lead acetate staining based transmission electron microscopic analysis; type: functional
[11] = tested on: Cryptococcus neoformans; experiment: Induction of membrane permeabilization in Cryptococcus neoformans ATCC 350 at 0.39 ug/ml after 1 hr using FITC labeled compound by confocal microscopic analysis; type: functional
[12] = Metabolic stability of the compound assessed as trypsin (unknown origin)-mediated compound hydrolysis at compound to trypsin ratio of 100 to 0.5 after 2 hrs by RP-HPLC analysis; type: ADME; conditions: human
In short: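 Peptide:trypsin 100:0.5 mol/mol in 0.1 M NH4CO3, 0.1 mM CaCl2, pH 8.3, shaken at 37 °C, 200 rpm; aliquot analysed by RP-HPLC, retention time and peak intensity compared with untreated peptide; 2 h sampling per results text.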

[13] = tested on: BT-549; experiment: Cytotoxicity against human BT549 cells assessed as reduction in cell viability after 48 hrs by neutral red uptake assay; type: cell-based; conditions: bt-549, 48 h
In short: (§3)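 Cells seeded at 25 000 per well and grown 24 h to confluence, then exposed to peptides up to 10 μg/mL for 48 h; viability by modified neutral red uptake; doxorubicin positive control, DMSO negative control.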

[14] = tested on: Cryptococcus neoformans; experiment: Synergistic antifungal activity against Cryptococcus neoformans ATCC 350 in presence of amphotericin B by checkerboard method; type: functional
[15] = Selectivity index, ratio of cytotoxicity against human BT549 cells to IC50 for Cryptococcus neoformans ATCC 90113; type: toxicity, cell-based; conditions: read-out: Selectivity Index
[16] = Selectivity index, ratio of cytotoxicity against human BT549 cells to IC50 for methicillin-resistant Staphylococcus aureus ATCC 33591; type: toxicity, cell-based; conditions: read-out: Selectivity Index; in short: as §2
[17] = Selectivity index, ratio of cytotoxicity against human SK-MEL cells to IC50 for methicillin-resistant Staphylococcus aureus ATCC 33591; type: toxicity, cell-based; conditions: read-out: Selectivity Index; in short: as §2
[18] = Selectivity index, ratio of cytotoxicity against pig LLC-PK1 cells to IC50 for methicillin-resistant Staphylococcus aureus ATCC 33591; type: toxicity, cell-based; conditions: read-out: Selectivity Index; in short: as §2
[19] = tested on: Cryptococcus neoformans; experiment: Disruption of cell wall membrane in Cryptococcus neoformans ATCC 350 at 0.39 ug/ml after 1 hr by uranyl acetate/lead acetate staining based transmission electron microscopic analysis; type: functional
[20] = tested on: Aspergillus; experiment: Antifungal activity against Aspergillus; type: functional
[21] = Selectivity index, ratio of cytotoxicity against human SKOV3 cells to IC50 for Staphylococcus aureus ATCC 29213; type: toxicity, cell-based; conditions: read-out: Selectivity Index; in short: as §1
[22] = tested on: Vero; experiment: Cytotoxicity against African green monkey Vero cells assessed as reduction in cell viability after 48 hrs by neutral red uptake assay; type: cell-based; conditions: chlorocebus sabaeus; in short: as §3
[23] = tested on: Cryptococcus neoformans; experiment: Synergistic antifungal activity against Cryptococcus neoformans ATCC 350 assessed as fold reduction in MIC in presence of fluconazole by checkerboard method relative to control; type: functional
[24] = tested on: Cryptococcus neoformans; experiment: Fungicidal activity against Cryptococcus neoformans ATCC 350 at 0.39 ug/ml up to 4 hrs by time kill assay; type: functional
[25] = tested on: SK-MEL; experiment: Cytotoxicity against human SK-MEL cells assessed as reduction in cell viability after 48 hrs by neutral red uptake assay; type: cell-based; in short: as §3
[26] = tested on: LLC-PK1; experiment: Cytotoxicity against pig LLC-PK1 cells assessed as reduction in cell viability after 48 hrs by neutral red uptake assay; type: cell-based, Sus scrofa; conditions: llc-pk1, 48 h; in short: as §3
[27] = Selectivity index, ratio of cytotoxicity against human SKOV3 cells to IC50 for methicillin-resistant Staphylococcus aureus ATCC 33591; type: toxicity, cell-based; conditions: read-out: Selectivity Index; in short: as §2
[28] = Selectivity index, ratio of cytotoxicity against human SK-MEL cells to IC50 for Cryptococcus neoformans ATCC 90113; type: toxicity, cell-based; conditions: read-out: Selectivity Index
[29] = Selectivity index, ratio of cytotoxicity against human BT549 cells to IC50 for Staphylococcus aureus ATCC 29213; type: toxicity, cell-based; conditions: read-out: Selectivity Index; in short: as §1
[30] = tested on: Cryptococcus neoformans; experiment: Induction of membrane permeabilization in Cryptococcus neoformans ATCC 350 assessed as increase in propidium iodide uptake at 0.39 ug/ml after 1 hr by confocal microscopic analysis; type: functional
[31] = Selectivity index, ratio of cytotoxicity against African green monkey VERO cells to IC50 for Staphylococcus aureus ATCC 29213; type: toxicity, cell-based; conditions: read-out: Selectivity Index; in short: as §1
[32] = Selectivity index, ratio of cytotoxicity against human SKOV3 cells to IC50 for Cryptococcus neoformans ATCC 90113; type: toxicity, cell-based; conditions: read-out: Selectivity Index
[33] = tested on: Cryptococcus neoformans; experiment: Synergistic antifungal activity against Cryptococcus neoformans ATCC 350 assessed as fold reduction in amphotericin B MIC by checkerboard method relative to amphotericin B alone; type: functional
[34] = Selectivity index, ratio of cytotoxicity against pig LLC-PK1 cells to IC50 for Cryptococcus neoformans ATCC 90113; type: toxicity, cell-based; conditions: read-out: Selectivity Index
[35] = tested on: Cryptococcus neoformans; experiment: Antifungal activity against Cryptococcus neoformans ATCC 90113 after 70 to 74 hrs by alamar blue dye based CLSI method; type: functional
[36] = tested on: Staphylococcus aureus; experiment: Antibacterial activity against Staphylococcus aureus ATCC 29213 after […] hrs by alamar blue dye based CLSI method; type: functional
[37] = tested on: Candida; experiment: Antifungal activity against Candida; type: functional
[38] = tested on: SK-OV-3; experiment: Cytotoxicity against human SKOV3 cells assessed as reduction in cell viability after 48 hrs by neutral red uptake assay; type: cell-based; conditions: sk-ov-3, 48 h; in short: as §3
[39] = Selectivity index, ratio of cytotoxicity against African green monkey VERO cells to IC50 for Cryptococcus neoformans ATCC 90113; type: toxicity, cell-based; conditions: read-out: Selectivity Index
[40] = tested on: Cryptococcus neoformans; experiment: Synergistic antifungal activity against Cryptococcus neoformans ATCC 350 assessed as fold reduction in MIC in presence of amphotericin B by checkerboard method relative to control; type: functional
[41] = tested on: Cryptococcus neoformans; experiment: Induction of morphological changes in Cryptococcus neoformans ATCC 350 assessed as cell wall breakage at 0.39 ug/ml after 1 hr by uranyl acetate/lead acetate staining based scanning electron microscopic analysis; type: functional

COC(=O)[C@H](Cc1c[nH]c(-c2ccc(-c3ccccc3)cc2)n1)NC(=O)[C@H](Cc1c[nH]c2ccccc12)NC(=O)[C@@H](N)Cc1c[nH]c(-c2ccc(-c3ccccc3)cc2)n1
selectivity ratio [1]: > 3.9
Activity [2]: Active
fold change (FC) [3]: 4
Activity [4]: inactive
selectivity ratio [5]: > 3.9
selectivity ratio [6]: > 5.18
IC50 [7]: 1.93 µg/mL (≈ 2.42 µM)
MBC [7]: 10 µg/mL (≈ 12.5 µM)
MIC [7]: 5 µg/mL (≈ 6.27 µM)
fractional inhibitory concentration index (FICI) [8]: 0.308
MIC [9]: 0.44 µM (≈ 0.351 µg/mL)
Activity [10]: Active
Activity [11]: Active
Stability [12]: Stable
Activity [13]: > 10 µg/mL
fractional inhibitory concentration index (FICI) [14]: 0.092
selectivity ratio [15]: > 28.6
selectivity ratio [16]: > 5.18
selectivity ratio [17]: > 5.18
selectivity ratio [18]: > 5.18
Activity [19]: Active
Activity [20]: inactive
selectivity ratio [21]: > 3.9
Activity [22]: > 10 µg/mL
fold change (FC) [23]: 16
Activity [24]: Active
Activity [25]: > 10 µg/mL
Activity [26]: > 10 µg/mL
selectivity ratio [27]: > 5.18
selectivity ratio [28]: > 28.6
selectivity ratio [29]: > 3.9
Activity [30]: Active
selectivity ratio [31]: > 3.9
selectivity ratio [32]: > 28.6
fold change (FC) [33]: 16
selectivity ratio [34]: > 28.6
IC50 [35]: 0.35 µg/mL (≈ 0.439 µM)
MFC [35]: 0.63 µg/mL (≈ 0.791 µM)
MIC [35]: 0.63 µg/mL (≈ 0.791 µM)
IC50 [36]: 2.56 µg/mL (≈ 3.21 µM)
MBC [36]: > 20 µg/mL
MIC [36]: > 20 µg/mL
Activity [37]: inactive
Activity [38]: > 10 µg/mL
selectivity ratio [39]: > 28.6
fold change (FC) [40]: 32
Activity [41]: Active
